Reference: ChEMBL document CHEMBL4052661, “Structure Based Design of N-(3-((1H-Pyrazolo[3,4-b]pyridin-5-yl)ethynyl)benzenesulfonamides as Selective Leucine-Zipper and Sterile-α Motif Kinase (ZAK) Inhibitors” (J Med Chem, 2017)

Legend:
Rattus norvegicus [1] = test: AUC (0 to infinity) in Sprague-Dawley rat at 10 mg/kg, po by HPLC/MS analysis; type: ADME, organism-based; set-up: dose 10 mg/kg, time infinity, route oral; conditions: in vivo
Method in brief: (§1)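 Sprague-Dawley rats given a single oral dose of 10 mg/kg; plasma exposure (AUC), half-life and oral bioavailability derived.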

Aurora kinase B [2] = molecular target: T1, Aurora kinase B (Homo sapiens, UniProt Q96GD4); test: Binding affinity to partial length human AURKB expressed in HEK293 cells by active-site-dependent competition assay; type: cell-based
T1 sequence (Q96GD4 whole entry): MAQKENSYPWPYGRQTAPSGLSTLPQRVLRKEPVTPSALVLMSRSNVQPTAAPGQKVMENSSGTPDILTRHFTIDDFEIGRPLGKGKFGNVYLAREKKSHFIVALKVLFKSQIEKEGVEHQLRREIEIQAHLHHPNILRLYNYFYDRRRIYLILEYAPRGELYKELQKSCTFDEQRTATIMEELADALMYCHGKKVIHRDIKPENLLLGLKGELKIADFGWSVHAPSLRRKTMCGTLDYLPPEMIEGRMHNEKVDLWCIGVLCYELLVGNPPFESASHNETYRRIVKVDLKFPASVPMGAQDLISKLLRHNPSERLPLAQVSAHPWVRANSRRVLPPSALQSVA
Method in brief: (§2)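 Active-site-dependent competition binding (KINOMEscan) run by an outside service across a panel of 468 kinases (403 nonmutated, 65 mutated); reported as binding constant Kd.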

Aurora kinase B [3] = molecular target: T1, Aurora kinase B; test: Inhibition of partial length human AURKB expressed in HEK293 cells assessed as remaining activity at 1 uM after 1 hr by KINOMEscan method; type: cell-based
Method in brief: (§3)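 Active-site-dependent competition binding screen run by an outside provider across a 468-kinase panel (403 nonmutated, 65 mutated kinases).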

[4] = molecular target: T2, Serine/threonine-protein kinase B-raf (Homo sapiens, UniProt P15056, V600E); test: Binding affinity to partial length human BRAF V600E mutant expressed in HEK293 cells by active-site-dependent competition assay; type: cell-based; method in brief: as §2
T2 sequence (P15056 2-766 V600E limits assumed): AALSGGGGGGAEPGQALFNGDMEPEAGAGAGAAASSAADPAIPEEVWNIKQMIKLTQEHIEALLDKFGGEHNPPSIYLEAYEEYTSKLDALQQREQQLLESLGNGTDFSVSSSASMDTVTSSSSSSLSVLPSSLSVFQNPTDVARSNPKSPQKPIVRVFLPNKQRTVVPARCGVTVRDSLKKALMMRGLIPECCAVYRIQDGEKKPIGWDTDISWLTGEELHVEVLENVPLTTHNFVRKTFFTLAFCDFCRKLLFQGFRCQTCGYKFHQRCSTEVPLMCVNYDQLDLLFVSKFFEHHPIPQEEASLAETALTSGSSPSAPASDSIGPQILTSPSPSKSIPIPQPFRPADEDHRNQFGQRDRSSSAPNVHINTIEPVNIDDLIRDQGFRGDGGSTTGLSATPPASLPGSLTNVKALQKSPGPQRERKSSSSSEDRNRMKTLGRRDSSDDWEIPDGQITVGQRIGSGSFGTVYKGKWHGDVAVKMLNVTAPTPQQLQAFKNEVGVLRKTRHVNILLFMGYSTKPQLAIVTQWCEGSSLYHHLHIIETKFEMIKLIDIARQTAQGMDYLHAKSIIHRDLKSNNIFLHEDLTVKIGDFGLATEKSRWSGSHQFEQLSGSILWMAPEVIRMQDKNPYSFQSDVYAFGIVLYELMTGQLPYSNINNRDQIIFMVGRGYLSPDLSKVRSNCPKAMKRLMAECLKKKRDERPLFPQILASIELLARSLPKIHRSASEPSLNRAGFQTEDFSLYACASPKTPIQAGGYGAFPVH

[5] = molecular target: T2, Serine/threonine-protein kinase B-raf; test: Inhibition of recombinant human B-RAF V600E mutant using Ser/Thr3 as substrate after 1 hr by FRET-based Z'-Lyte assay
Rattus norvegicus [6] = species: Rattus norvegicus; test: Inhibition of ZAK in Ang-2-induced rat H9c2 cells assessed as decrease in p38 phosphorylation by Western blot analysis
Rattus norvegicus [7] = test: Inhibition of myocardial hypertrophy in po dosed spontaneous hypertensive WKY rat model assessed as downregulation of BNP levels administered for 4 continuous weeks by Western blot method; type: functional, organism-based
Method in brief: (§4)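 Spontaneously hypertensive rats given oral 0, 10 or 20 mg/kg/day for 4 continuous weeks alongside normotensive Wistar-Kyoto controls; left ventricles harvested after sacrifice for Western blot analysis.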

Rattus norvegicus [8] = test: Inhibition of myocardial hypertrophy in po dosed spontaneous hypertensive WKY rat model assessed as decrease in p38 phosphorylation administered for 4 continuous weeks by Western blot method; type: functional, organism-based; method in brief: as §4
[9] = molecular target: T3, Dual specificity mitogen-activated protein kinase kinase 5 (Homo sapiens, UniProt Q13163); test: Binding affinity to partial length human MEK5 expressed in HEK293 cells by active-site-dependent competition assay; type: cell-based; method in brief: as §2
T3 sequence (Q13163 whole entry): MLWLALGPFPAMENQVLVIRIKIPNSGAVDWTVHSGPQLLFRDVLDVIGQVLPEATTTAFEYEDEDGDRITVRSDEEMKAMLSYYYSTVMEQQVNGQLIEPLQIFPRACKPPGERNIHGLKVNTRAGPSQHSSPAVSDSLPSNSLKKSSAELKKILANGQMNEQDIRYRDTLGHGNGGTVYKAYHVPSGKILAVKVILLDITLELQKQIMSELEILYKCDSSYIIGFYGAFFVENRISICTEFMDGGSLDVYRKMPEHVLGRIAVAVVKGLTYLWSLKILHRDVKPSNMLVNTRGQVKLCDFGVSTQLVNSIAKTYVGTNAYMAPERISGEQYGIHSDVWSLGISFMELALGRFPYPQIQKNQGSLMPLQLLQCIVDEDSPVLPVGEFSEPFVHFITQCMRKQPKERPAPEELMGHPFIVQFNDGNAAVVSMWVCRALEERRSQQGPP

[10] = molecular target: T4, Mast/stem cell growth factor receptor Kit (Homo sapiens, UniProt P10721); test: Binding affinity to partial length human KIT expressed in Escherichia coli BL21 by active-site-dependent competition assay; method in brief: as §2
[11] = molecular target: T5, Tyrosine-protein kinase Srms (Homo sapiens, UniProt Q9H3Y6); test: Inhibition of partial length human SRMS expressed in HEK293 cells assessed as remaining activity at 1 uM after 1 hr by KINOMEscan method; type: cell-based; method in brief: as §3
T5 sequence (Q9H3Y6 whole entry): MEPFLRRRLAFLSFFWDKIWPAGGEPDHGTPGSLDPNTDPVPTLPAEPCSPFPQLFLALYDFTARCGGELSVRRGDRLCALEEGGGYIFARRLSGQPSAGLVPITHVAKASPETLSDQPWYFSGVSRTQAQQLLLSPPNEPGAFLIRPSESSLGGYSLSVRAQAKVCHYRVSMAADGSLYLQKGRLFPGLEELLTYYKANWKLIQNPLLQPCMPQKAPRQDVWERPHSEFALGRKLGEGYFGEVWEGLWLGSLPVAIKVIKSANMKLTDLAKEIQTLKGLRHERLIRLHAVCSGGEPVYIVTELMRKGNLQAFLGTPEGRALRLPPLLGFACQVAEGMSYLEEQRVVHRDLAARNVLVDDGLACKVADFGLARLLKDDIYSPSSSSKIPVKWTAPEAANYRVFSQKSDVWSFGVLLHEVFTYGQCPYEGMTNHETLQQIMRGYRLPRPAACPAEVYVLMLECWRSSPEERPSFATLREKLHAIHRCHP

[12] = molecular target: T6, Serine/threonine-protein kinase SIK1 (Homo sapiens, UniProt P57059); test: Inhibition of partial length human SIK expressed in Escherichia coli BL21 assessed as remaining activity at 1 uM after 1 hr by KINOMEscan method; method in brief: as §3
T6 sequence (P57059 whole entry): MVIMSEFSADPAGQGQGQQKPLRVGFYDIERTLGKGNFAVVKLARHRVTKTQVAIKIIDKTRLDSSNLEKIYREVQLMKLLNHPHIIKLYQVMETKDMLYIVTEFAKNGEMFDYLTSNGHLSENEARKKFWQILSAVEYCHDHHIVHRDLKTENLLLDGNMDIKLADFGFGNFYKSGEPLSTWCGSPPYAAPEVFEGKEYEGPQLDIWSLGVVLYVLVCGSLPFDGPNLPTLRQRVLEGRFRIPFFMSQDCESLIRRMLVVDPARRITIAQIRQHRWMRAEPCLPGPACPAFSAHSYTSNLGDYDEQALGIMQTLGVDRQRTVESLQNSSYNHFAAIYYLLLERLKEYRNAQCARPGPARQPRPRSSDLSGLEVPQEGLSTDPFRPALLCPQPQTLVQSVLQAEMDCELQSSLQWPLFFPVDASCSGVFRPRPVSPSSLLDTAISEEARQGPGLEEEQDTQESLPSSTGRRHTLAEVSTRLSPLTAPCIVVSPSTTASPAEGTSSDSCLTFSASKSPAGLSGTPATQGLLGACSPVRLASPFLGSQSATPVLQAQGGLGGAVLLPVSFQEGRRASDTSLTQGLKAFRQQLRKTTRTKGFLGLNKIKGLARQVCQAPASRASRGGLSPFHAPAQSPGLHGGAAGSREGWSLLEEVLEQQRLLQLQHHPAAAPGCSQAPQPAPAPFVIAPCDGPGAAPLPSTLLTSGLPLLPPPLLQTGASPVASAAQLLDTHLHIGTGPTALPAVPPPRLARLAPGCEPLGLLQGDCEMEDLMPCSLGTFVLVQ

Rattus norvegicus [13] = test: Inhibition of myocardial hypertrophy in po dosed spontaneous hypertensive WKY rat model assessed as decrease in left ventricular mass at systole administered for 4 continuous weeks; type: functional, organism-based
Method in brief: (§5)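 Spontaneously hypertensive rats randomized into 3 groups given oral 0, 10 or 20 mg/kg/day for 4 continuous weeks; normotensive Wistar-Kyoto rats as reference; n = 6 per group. After sacrifice, left ventricles were collected to measure mass at diastole and systole; heart sections stained with hematoxylin and eosin for cardiomyocyte arrangement.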

[14] = molecular target: T5, Tyrosine-protein kinase Srms; test: Binding affinity to partial length human SRMS expressed in HEK293 cells by active-site-dependent competition assay; type: cell-based; method in brief: as §2
[15] = molecular target: T7, Tyrosine-protein kinase FRK (Homo sapiens, UniProt P42685); test: Inhibition of partial length human FRK expressed in Escherichia coli BL21 assessed as remaining activity at 1 uM after 1 hr by KINOMEscan method; method in brief: as §3
T7 sequence (P42685 whole entry): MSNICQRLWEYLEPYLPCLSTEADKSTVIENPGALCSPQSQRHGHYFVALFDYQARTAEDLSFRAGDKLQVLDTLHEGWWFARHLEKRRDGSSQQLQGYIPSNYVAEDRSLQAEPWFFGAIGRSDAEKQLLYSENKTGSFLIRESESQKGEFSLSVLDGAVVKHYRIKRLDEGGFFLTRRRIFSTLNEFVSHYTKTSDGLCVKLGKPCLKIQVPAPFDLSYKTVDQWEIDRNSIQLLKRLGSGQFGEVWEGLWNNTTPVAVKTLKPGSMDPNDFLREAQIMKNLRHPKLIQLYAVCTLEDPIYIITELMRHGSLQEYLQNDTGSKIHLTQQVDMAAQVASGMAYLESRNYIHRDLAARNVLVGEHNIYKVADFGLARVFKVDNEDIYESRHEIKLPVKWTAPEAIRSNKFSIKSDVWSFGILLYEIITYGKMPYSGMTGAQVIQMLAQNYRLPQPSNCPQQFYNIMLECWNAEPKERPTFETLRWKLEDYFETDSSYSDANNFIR

Rattus norvegicus [16] = species: Rattus norvegicus; test: Inhibition of ZAK in Ang-2-induced rat H9c2 cells assessed as downregulation of BNP levels by Western blot analysis
[17] = molecular target: T8, Mitogen-activated protein kinase kinase kinase 20 (Homo sapiens, UniProt Q9NYL2); test: Inhibition of partial length human ZAK expressed in Escherichia coli BL21 assessed as remaining activity at 1 uM after 1 hr by KINOMEscan method; method in brief: as §3
[18] = test system: Mast/stem cell growth factor receptor Kit (Homo sapiens), P10721 [V559D]; test: Inhibition of partial length human KIT V559D mutant expressed in Escherichia coli BL21 assessed as remaining activity at 1 uM after 1 hr by KINOMEscan method; method in brief: as §3
[19] = Half life in Sprague-Dawley rat at 10 mg/kg, po by HPLC/MS analysis; type: ADME, organism-based; conditions: in vivo; method in brief: as §1
[20] = test system: Mast/stem cell growth factor receptor Kit (Homo sapiens), P10721 [L576P]; test: Inhibition of partial length human KIT L576P mutant expressed in Escherichia coli BL21 assessed as remaining activity at 1 uM after 1 hr by KINOMEscan method; method in brief: as §3
[21] = molecular target: Serine/threonine-protein kinase B-raf (Homo sapiens, UniProt P15056); test: Inhibition of wild type GST-tagged recombinant human full-length B-RAF expressed in baculovirus expression system using Ser/Thr3 as substrate after 1 hr by FRET-based Z'-Lyte assay
Serine/threonine-protein kinase B-raf (Homo sapiens, UniProt P15056), sequence (P15056 whole entry): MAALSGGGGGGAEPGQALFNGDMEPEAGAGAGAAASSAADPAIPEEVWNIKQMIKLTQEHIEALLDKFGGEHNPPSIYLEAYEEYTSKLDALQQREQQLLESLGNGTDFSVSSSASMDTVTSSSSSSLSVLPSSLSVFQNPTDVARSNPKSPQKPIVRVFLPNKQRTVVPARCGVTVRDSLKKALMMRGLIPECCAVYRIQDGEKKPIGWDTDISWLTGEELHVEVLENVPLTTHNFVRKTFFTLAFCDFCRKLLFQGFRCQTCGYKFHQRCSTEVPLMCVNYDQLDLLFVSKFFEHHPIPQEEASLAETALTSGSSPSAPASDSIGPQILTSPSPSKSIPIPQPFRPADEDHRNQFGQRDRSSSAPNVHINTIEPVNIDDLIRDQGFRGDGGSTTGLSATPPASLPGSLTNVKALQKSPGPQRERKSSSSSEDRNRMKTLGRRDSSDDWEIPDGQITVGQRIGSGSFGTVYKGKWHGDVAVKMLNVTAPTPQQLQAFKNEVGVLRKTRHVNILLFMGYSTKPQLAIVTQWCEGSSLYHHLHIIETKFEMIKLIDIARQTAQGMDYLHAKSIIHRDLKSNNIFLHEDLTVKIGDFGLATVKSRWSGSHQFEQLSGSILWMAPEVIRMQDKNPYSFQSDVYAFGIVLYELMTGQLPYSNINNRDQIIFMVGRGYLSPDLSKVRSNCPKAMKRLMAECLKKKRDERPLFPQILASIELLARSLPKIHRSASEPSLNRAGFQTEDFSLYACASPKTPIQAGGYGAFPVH
Method in brief: (§6)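 Z'-Lyte FRET assay with Ser/Thr3 peptide in kinase buffer; the final reaction held 0.002 ng B-Raf for wild type. Incubated 1 h at room temperature, then 1 h development to cleave nonphosphorylated peptide, then stop reagent. Means of 3 independent experiments.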

[22] = molecular target: T8, Mitogen-activated protein kinase kinase kinase 20; test: Inhibition of N-terminal GST-tagged recombinant human full-length ZAK expressed in baculovirus infected Sf9 insect cells using MBP as substrate after 30 mins by ADP-Glo assay
Method in brief: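 ZAK activity by ADP-Glo luminescence with MBP as substrate, ATP and serially diluted compound. Reaction started by adding ATP and run 30 min at room temperature. ADP-Glo reagent was added to stop it (40 min), then detection reagent for 30 min before reading luminescence. Curves fitted; each experiment repeated at least 3 times.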
Target sequence in this assay (Q9NYL2 whole entry): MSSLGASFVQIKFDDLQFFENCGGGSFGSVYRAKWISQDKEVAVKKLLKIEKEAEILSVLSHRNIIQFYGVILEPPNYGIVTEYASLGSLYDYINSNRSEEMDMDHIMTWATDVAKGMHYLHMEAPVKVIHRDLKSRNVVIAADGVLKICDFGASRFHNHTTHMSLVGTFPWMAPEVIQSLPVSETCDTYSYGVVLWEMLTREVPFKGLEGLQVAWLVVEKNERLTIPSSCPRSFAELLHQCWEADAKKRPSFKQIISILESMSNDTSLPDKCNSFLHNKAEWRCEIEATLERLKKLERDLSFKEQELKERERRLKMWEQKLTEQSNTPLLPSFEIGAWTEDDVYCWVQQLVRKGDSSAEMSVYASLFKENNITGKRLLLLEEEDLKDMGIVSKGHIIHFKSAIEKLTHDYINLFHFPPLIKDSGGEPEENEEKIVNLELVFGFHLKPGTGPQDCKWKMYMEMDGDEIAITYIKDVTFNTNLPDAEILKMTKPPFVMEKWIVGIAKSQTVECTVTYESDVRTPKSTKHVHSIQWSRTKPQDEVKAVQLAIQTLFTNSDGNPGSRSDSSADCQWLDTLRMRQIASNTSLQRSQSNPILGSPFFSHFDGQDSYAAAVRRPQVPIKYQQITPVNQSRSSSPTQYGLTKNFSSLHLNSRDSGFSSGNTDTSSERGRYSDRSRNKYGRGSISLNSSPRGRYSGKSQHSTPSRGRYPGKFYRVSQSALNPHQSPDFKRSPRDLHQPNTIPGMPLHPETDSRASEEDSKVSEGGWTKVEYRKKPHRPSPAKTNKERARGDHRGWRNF

[23] = molecular target: T9, Dual specificity mitogen-activated protein kinase kinase 5 (Homo sapiens) (UniProt Q13163); test: Inhibition of partial length human MEK5 expressed in HEK293 cells assessed as remaining activity at 1 uM after 1 hr by KINOMEscan method; type: cell-based; method in brief: as §3
T9 sequence (whole entry): T3 sequence (Q13163 whole entry)

[24] = Protein binding in mouse plasma at 1 uM after 4 hrs by equilibrium dialysis method; type: ADME, cell-free; conditions: read-out: PPB (converted)
Rattus norvegicus [25] = test: Inhibition of myocardial hypertrophy in po dosed spontaneous hypertensive WKY rat model assessed as decrease in JNK phosphorylation administered for 4 continuous weeks by Western blot method; type: functional, organism-based; method in brief: as §4
Rattus norvegicus [26] = species: Rattus norvegicus; test: Inhibition of ZAK in Ang-2-induced rat H9c2 cells assessed as decrease in JNK phosphorylation by Western blot analysis
[27] = molecular target: T7, Tyrosine-protein kinase FRK; test: Binding affinity to partial length human FRK expressed in Escherichia coli BL21 by active-site-dependent competition assay; method in brief: as §2
Rattus norvegicus [28] = test: Inhibition of myocardial hypertrophy in spontaneous hypertensive WKY rat model assessed as left ventricular mass at diastole at 20 mg/kg, po administered for 4 continuous weeks (reference value: 1.2 +/- 0.052 g); type: functional; method in brief: as §5
[29] = molecular target: T8, Mitogen-activated protein kinase kinase kinase 20; test: Binding affinity to partial length human ZAK expressed in Escherichia coli BL21 by active-site-dependent competition assay; method in brief: as §2
Target sequence in this assay (Q9NYL2 whole entry): as above

[30] = molecular target: T2, Serine/threonine-protein kinase B-raf; test: Inhibition of partial length human BRAF V600E mutant expressed in HEK293 cells using Ser/Thr3 as substrate after 1 hr by FRET-based Z'-Lyte assay
Method in brief: as §6, with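 “reagent. Controls: phosphopeptide for 100% phosphorylation, buffer instead of ATP for 100% inhibition, DMSO vehicle for 0% inhibition.” for “reagent.”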

[31] = molecular target: Mast/stem cell growth factor receptor Kit (Homo sapiens, UniProt P10721, V559D); test: Binding affinity to partial length human KIT V559D mutant expressed in Escherichia coli BL21 by active-site-dependent competition assay; method in brief: as §2
Rattus norvegicus [32] = test: Inhibition of myocardial hypertrophy in po dosed spontaneous hypertensive WKY rat model assessed as decrease in left ventricular mass at diastole administered for 4 continuous weeks; type: functional, organism-based; method in brief: as §5
[33] = test system: Serine/threonine-protein kinase B-raf (Homo sapiens), P15056 [V600E]; test: Inhibition of partial length human BRAF V600E mutant expressed in HEK293 cells assessed as remaining activity at 1 uM after 1 hr by KINOMEscan method; type: cell-based; method in brief: as §3
Serine/threonine-protein kinase B-raf (Homo sapiens), P15056 [V600E], sequence (P15056 whole entry V600E): as the sequence (P15056 whole entry) above, with V600E counted along it

[34] = molecular target: T6, Serine/threonine-protein kinase SIK1; test: Binding affinity to partial length human SIK expressed in Escherichia coli BL21 by active-site-dependent competition assay; method in brief: as §2
[35] = Oral bioavailability in Sprague-Dawley rat at 10 mg/kg by HPLC/MS analysis; type: ADME, organism-based; conditions: in vivo; method in brief: as §1
[36] = molecular target: T4, Mast/stem cell growth factor receptor Kit; test: Inhibition of partial length human KIT expressed in Escherichia coli BL21 assessed as remaining activity at 1 uM after 1 hr by KINOMEscan method; method in brief: as §3
Rattus norvegicus [37] = test: Inhibition of myocardial hypertrophy in po dosed spontaneous hypertensive WKY rat model assessed as restoration of cardiomyocyte disarrangement to normal phenomena administered for 4 continuous weeks by Hematoxylin and eosin staining-based light microscopic method; type: functional, organism-based; method in brief: as §5
[38] = molecular target: Mast/stem cell growth factor receptor Kit (Homo sapiens, UniProt P10721, L576P); test: Binding affinity to partial length human KIT L576P mutant expressed in Escherichia coli BL21 by active-site-dependent competition assay; method in brief: as §2
Rattus norvegicus [39] = test: Inhibition of myocardial hypertrophy in spontaneous hypertensive WKY rat model assessed as decrease in left ventricular mass at systole at 10 to 20 mg/kg, po administered for 4 continuous weeks relative to control; type: functional; method in brief: as §5
[40] = molecular target: T8, Mitogen-activated protein kinase kinase kinase 20
Target sequence in this assay (Q9NYL2 whole entry): as the sequence (Q9NYL2 whole entry) above

COc1n[nH]c2ncc(C#Cc3c(F)ccc(NS(=O)(=O)c4cccc(C#N)c4)c3F)cc12
AUC (Rattus norvegicus [1]): 253794 µg/L/h | Kd (Aurora kinase B [2]): 64 nM | Activity (Aurora kinase B [3]): 2.4% | Kd [4]: 50 nM | IC50 [5]: > 3000 nM | inhibition (Rattus norvegicus [6]): Dose-dependent effect | inhibition (Rattus norvegicus [7]): Dose-dependent effect | inhibition (Rattus norvegicus [8]): Dose-dependent effect | Kd [9]: 88 nM | Kd [10]: 460 nM | Activity [11]: 3.9% | Activity [12]: 1.5% | inhibition (Rattus norvegicus [13]): Dose-dependent effect | Kd [14]: 64 nM | Activity [15]: 1.9% | inhibition (Rattus norvegicus [16]): Dose-dependent effect | Activity [17]: 3% | Activity [18]: 2.9% | half-life [19]: 34.6 h | Activity [20]: 5.5% | IC50 [21]: > 1000 nM | IC50 [22]: 3.3 nM | Activity [23]: 0.9% | fraction unbound at 4 h, 1 µM [24]: 0.002 | inhibition (Rattus norvegicus [25]): Dose-dependent effect | inhibition (Rattus norvegicus [26]): Dose-dependent effect | Kd [27]: 22 nM | Activity (Rattus norvegicus [28]): 0.95 g | Kd [29]: 2.7 nM | IC50 [30]: > 10000 nM | Kd [31]: 180 nM | inhibition (Rattus norvegicus [32]): Dose-dependent effect | Activity [33]: 9.9% | Kd [34]: 45 nM | bioavailability [35]: 20% | Activity [36]: 6.2% | inhibition (Rattus norvegicus [37]): Dose-dependent effect | Kd [38]: 210 nM | inhibition (INH) (Rattus norvegicus [39]): 3 - 8%

CC(C)Oc1n[nH]c2ncc(C#Cc3c(F)ccc(NS(=O)(=O)c4cccc(Cl)c4)c3F)cc12
IC50 [5]: > 2000 nM | IC50 [21]: > 10000 nM | IC50 [22]: 42.7 nM

CCCS(=O)(=O)Nc1ccc(F)c(C(=O)c2c[nH]c3ncc(-c4ccc(Cl)cc4)cc23)c1F [VEMURAFENIB]
IC50 [40]: 23 nM | IC50 [22]: 31.4 nM

COc1cccc(S(=O)(=O)Nc2ccc(F)c(C#Cc3cnc4[nH]nc(OC)c4c3)c2F)c1
IC50 [5]: > 7000 nM | IC50 [21]: > 1000 nM | IC50 [22]: 7.5 nM
